Experimental data published in ChEMBL document CHEMBL1212813, “alpha-Amino-3-hydroxy-5-methyl-4-isoxazolepropionic acid (AMPA) antagonists: from bench to bedside” (J Med Chem, 2010).

Columns and labels:
[1] = tested on: Mus musculus; assay: Anticonvulsant activity in po dosed mouse assessed as inhibition of MES-induced tonic seizures; type: functional
In short: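 Mice were dosed orally 2 h before maximal electroshock. The read-out was protection from tonic convulsions, and an ED50 was derived.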

[2] = Displacement of [3H]AMPA from AMPA receptor in rat cortical membrane; type: cell membranes
[3] = species on record: Rattus norvegicus; assay: Selectivity ratio IC50 for rat AMPA receptor to IC50 rat kainate receptor
[4] = tested on: Rattus norvegicus; assay: Neuroprotective effect against middle cerebral artery occlusion-induced focal cerebral ischemia in iv dosed spontaneously hypertensive rat; type: functional
[5] = tested on: Mus musculus; assay: Anticonvulsant activity in ip dosed DBA2 mouse assessed as inhibition of sound-induced clonic seizures; type: functional
[6] = target: Glutamate NMDA receptor; assay: Inhibition of NMDA receptor glutamate site from rat cortical membrane
[7] = target: Glutamate NMDA receptor; assay: Inhibition of NMDA receptor glycine site from rat cortical membrane
[8] = Displacement of [3H]kainate from kainate receptor in rat cortical membrane; type: cell membranes
[9] = tested on: Mus musculus; assay: Anticonvulsant activity in ip dosed mouse assessed as inhibition of MES-induced tonic seizures; type: functional
[10] = species on record: Homo sapiens; assay: Toxicity in human assessed as ataxia; type: organism-based; settings: in vivo
[11] = tested on: Meriones unguiculatus; assay: Neuroprotective activity against middle cerebral artery occlusion-induced focal cerebral ischemia in Mongolian gerbils assessed as reduction in infarct volume at 6 mg/kg, iv bid; type: functional; design: scale not given: the % may be the effect or the level left
[12] = species on record: Meriones unguiculatus; assay: Neuroprotective activity against middle cerebral artery occlusion-induced focal cerebral ischemia in Mongolian gerbils assessed survival of hippocampal CA1 neurons; type: functional
[13] = species on record: Homo sapiens; assay: Toxicity in human assessed as dizziness; type: organism-based; settings: in vivo
[14] = species on record: Meriones unguiculatus; assay: Neuroprotective activity against middle cerebral artery occlusion-induced focal cerebral ischemia in Mongolian gerbils assessed as reduction in infarct volume in hemesphere; type: functional; design: scale not given: the % may be the effect or the level left
[15] = species on record: Homo sapiens; assay: Toxicity in human assessed as occurance of systemic allodynia; type: organism-based; settings: in vivo
[16] = species on record: Homo sapiens; assay: Toxicity in human assessed as hazy vision; type: organism-based; settings: in vivo
[17] = target: T1, Glutamate receptor ionotropic, kainate 2 (Homo sapiens, UniProt Q13002); assay: Binding affinity to GluR6
[18] = species on record: Homo sapiens; assay: Toxicity in human assessed as sedation; type: organism-based; settings: in vivo
[19] = species on record: Felis catus; assay: Neuroprotective activity against middle cerebral artery occlusion-induced focal cerebral ischemia in cat assessed as reduction in infarct volume in hemesphere; type: functional; design: scale not given: the % may be the effect or the level left
[20] = target: T1, Glutamate receptor ionotropic, kainate 2; settings: 10 uM
[21] = target: Glutamate receptor ionotropic, kainate 3 (Homo sapiens, UniProt Q13003); assay: Binding affinity to GluR7
[22] = species on record: Meriones unguiculatus; assay: Neuroprotective activity against middle cerebral artery occlusion-induced focal cerebral ischemia in Mongolian gerbils assessed as reduction in infarct volume in cortex; type: functional; design: scale not given: the % may be the effect or the level left
[23] = target: Glutamate receptor ionotropic, kainate 1 (Homo sapiens) (UniProt P39086); assay: Binding affinity to GluR5
[24] = species on record: Felis catus; assay: Neuroprotective activity against middle cerebral artery occlusion-induced focal cerebral ischemia in cat assessed as reduction in infarct volume in cortex; type: functional; design: scale not given: the % may be the effect or the level left
[25] = target: Glutamate NMDA receptor; assay: Displacement of [3H](E)-3-(2-carboxy-2-phenylvinyl)-4,6-dichloro-1H-indole-2-carboxylic acid from NMDA receptor glutamate site from rat cortical membrane
[26] = tested on: Rattus norvegicus; assay: Neuroprotective effect against middle cerebral artery occlusion-induced focal cerebral ischemia in spontaneously hypertensive rat at 20 mg/kg, iv after 2 hrs of occlusion; type: functional
[27] = tested on: Rattus norvegicus; assay: […] effect against middle cerebral artery occlusion-induced focal cerebral ischemia in spontaneously hypertensive rat assessed as reduction in infarct volume at 20 mg/kg, iv after 2 hrs of occlusion; type: functional; design: scale not given: the % may be the effect or the level left
[28] = target: T2, Solute carrier family 22 member 11 (Homo sapiens, UniProt Q9NSA0); assay: Inhibition of human OAT4
T2 sequence (Q9NSA0 whole entry): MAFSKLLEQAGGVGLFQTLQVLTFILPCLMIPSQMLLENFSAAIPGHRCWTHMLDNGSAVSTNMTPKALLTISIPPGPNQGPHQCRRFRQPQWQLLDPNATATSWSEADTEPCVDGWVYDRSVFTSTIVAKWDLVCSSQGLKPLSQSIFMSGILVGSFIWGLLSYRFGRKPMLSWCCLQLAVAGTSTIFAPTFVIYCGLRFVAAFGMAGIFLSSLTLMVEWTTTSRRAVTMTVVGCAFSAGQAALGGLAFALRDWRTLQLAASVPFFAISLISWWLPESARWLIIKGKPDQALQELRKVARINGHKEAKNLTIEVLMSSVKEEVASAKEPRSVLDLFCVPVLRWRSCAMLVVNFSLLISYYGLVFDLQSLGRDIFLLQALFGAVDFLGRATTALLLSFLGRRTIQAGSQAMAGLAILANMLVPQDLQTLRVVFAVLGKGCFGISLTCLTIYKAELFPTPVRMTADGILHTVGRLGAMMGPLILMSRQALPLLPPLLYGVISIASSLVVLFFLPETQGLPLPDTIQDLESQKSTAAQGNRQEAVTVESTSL

[29] = target: T3, Organic anion transporter 3 (Homo sapiens, UniProt Q8TCC7); assay: Inhibition of human OAT3
T3 sequence (Q8TCC7 whole entry): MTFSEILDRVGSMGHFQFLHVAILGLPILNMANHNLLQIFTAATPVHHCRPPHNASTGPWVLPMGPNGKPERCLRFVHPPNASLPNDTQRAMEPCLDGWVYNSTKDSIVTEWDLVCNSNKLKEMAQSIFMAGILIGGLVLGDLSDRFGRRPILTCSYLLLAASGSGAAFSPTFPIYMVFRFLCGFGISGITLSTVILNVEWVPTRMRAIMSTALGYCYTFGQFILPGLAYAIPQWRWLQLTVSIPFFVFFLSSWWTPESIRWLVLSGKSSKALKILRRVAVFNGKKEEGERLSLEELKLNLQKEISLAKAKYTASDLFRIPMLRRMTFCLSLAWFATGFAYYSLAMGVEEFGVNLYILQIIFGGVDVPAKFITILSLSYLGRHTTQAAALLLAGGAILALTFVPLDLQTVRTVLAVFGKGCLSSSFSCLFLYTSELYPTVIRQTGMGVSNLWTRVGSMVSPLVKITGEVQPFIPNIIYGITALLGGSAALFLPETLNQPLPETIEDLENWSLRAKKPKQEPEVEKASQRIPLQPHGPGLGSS

[30] = target: T4, Solute carrier family 22 member 6 (Homo sapiens, UniProt Q4U2R8); assay: Inhibition of human OAT1
T4 sequence (Q4U2R8 whole entry): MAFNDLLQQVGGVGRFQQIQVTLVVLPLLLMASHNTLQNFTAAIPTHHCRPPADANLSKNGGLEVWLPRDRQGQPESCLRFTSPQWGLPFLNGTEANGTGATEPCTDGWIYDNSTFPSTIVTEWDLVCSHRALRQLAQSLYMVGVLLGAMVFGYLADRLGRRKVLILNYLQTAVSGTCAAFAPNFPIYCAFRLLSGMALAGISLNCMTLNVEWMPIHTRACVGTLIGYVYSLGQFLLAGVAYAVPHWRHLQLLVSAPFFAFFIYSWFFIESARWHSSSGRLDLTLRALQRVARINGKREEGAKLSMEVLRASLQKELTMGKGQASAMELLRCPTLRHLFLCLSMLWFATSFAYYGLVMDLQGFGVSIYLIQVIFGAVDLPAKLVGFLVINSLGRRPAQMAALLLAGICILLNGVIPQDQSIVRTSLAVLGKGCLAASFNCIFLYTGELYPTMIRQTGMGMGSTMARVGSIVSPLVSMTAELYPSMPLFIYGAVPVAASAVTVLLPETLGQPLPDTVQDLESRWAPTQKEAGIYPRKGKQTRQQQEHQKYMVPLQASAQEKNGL

[31] = tested on: Rattus norvegicus; assay: Neuroprotective effect against middle cerebral artery occlusion-induced focal cerebral ischemia in spontaneously hypertensive rat at 20 mg/kg, iv after 3 hrs of occlusion; type: functional
[32] = tested on: Rattus norvegicus; assay: Neuroprotective effect against middle cerebral artery occlusion-induced focal cerebral ischemia in iv dosed spontaneously hypertensive rat brain after 1 to 5 hrs of occlusion; type: functional
[33] = tested on: Rattus norvegicus; assay: Anticonvulsant activity in ip dosed rat assessed as inhibition of MES-induced tonic seizures; type: functional

T1 sequence (Q13002 whole entry): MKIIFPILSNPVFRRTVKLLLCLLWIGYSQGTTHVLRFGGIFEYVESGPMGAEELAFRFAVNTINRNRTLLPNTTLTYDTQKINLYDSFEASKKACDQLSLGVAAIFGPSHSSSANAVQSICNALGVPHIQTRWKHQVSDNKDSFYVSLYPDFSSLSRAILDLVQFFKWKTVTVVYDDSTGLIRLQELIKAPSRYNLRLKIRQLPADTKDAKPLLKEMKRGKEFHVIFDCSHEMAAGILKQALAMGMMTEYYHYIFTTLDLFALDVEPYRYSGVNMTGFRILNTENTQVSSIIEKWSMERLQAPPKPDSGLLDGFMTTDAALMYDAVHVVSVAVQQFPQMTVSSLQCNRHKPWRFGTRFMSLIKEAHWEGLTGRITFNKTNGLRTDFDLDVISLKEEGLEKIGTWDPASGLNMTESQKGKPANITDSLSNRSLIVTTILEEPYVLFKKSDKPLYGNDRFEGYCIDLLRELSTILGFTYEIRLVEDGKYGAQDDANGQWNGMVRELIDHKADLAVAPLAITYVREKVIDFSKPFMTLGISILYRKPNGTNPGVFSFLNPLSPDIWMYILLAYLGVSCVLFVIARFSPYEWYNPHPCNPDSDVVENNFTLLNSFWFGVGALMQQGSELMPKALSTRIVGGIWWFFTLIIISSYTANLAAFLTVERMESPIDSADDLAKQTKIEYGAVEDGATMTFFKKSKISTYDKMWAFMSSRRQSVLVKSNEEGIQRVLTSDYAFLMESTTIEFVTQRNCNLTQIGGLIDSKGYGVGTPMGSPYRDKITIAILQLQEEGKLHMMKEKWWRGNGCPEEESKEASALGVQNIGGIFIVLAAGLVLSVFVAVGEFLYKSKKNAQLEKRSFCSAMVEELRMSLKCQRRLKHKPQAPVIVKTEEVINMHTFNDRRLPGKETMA
Glutamate receptor ionotropic, kainate 3, sequence (Q13003 whole entry): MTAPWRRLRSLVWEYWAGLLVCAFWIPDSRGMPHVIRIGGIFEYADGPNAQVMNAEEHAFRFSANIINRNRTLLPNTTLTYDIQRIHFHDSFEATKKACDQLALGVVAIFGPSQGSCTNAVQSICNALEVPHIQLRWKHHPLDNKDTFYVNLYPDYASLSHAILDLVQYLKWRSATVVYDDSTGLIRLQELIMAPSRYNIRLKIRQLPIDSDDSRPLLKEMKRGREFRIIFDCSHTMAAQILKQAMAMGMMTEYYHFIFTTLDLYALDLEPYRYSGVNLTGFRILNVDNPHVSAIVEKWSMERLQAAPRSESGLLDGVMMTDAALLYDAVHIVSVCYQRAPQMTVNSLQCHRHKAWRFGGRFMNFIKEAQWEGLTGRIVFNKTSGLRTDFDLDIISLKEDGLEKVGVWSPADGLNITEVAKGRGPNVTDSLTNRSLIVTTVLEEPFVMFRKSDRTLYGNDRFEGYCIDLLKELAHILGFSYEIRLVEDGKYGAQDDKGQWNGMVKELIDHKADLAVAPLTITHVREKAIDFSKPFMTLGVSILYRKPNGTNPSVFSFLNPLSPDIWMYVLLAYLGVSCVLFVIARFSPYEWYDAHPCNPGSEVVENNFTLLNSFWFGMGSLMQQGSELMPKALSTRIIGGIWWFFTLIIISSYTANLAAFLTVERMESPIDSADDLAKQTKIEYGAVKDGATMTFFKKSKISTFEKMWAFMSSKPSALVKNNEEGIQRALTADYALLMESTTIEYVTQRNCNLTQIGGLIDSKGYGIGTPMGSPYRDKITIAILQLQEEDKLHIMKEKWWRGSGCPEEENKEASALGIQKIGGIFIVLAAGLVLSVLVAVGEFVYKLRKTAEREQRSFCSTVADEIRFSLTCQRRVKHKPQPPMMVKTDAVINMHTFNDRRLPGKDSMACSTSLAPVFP
Glutamate receptor ionotropic, kainate 1 (Homo sapiens), sequence (P39086 whole entry): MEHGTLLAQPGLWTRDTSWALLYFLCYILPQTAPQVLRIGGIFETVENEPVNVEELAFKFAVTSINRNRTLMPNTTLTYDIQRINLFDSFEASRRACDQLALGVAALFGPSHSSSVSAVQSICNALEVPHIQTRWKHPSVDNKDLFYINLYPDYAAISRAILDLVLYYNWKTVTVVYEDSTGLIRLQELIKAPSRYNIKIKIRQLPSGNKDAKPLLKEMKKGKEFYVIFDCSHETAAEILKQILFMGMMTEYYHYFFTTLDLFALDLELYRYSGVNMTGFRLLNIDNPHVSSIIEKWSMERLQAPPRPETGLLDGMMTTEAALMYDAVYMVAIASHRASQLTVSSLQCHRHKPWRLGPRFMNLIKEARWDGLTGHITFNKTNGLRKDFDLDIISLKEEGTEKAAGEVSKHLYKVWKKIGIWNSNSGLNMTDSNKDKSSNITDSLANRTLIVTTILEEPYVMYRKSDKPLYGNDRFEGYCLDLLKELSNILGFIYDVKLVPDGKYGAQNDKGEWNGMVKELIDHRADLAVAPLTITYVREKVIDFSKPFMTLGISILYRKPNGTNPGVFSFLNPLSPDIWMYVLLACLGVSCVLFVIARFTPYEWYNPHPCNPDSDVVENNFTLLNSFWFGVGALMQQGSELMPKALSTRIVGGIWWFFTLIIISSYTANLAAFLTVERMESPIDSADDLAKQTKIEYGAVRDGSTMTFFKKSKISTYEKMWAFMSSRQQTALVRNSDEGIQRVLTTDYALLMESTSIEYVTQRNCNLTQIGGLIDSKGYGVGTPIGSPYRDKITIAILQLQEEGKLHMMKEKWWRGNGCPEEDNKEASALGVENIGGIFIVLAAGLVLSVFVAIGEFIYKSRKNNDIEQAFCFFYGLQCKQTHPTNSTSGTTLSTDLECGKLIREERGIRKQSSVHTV

O=C1C[C@@H]2OCC=C3CN4CC[C@]56c7ccccc7N1[C@H]5[C@H]2[C@H]3C[C@H]46 [STRYCHNINE]
ED50 [1]: 17.4 mg/kg

Oc1nc2cc(-n3ccnc3)c(-n3ccnc3)cc2nc1O
Ki [2]: 820 nM

Oc1nc2ccccc2nc1O
Ki [2]: > 100000 nM

NS(=O)(=O)c1cccc2c1c([N+](=O)[O-])cc1nc(O)c(O)nc12 [NBQX]
Ratio IC50 [3]: > 30
Activity [4]: 30%
IC50 [2]: 150 nM
ED50 [5]: 27.8 mg/kg
IC50 [6]: > 90000 nM
IC50 [7]: > 100000 nM
IC50 [8]: 4800 nM

CS(=O)(=O)Nn1c(=O)[nH]c2cc(Cl)ccc2c1=O
ED50 [9]: 40 mg/kg

CC(=O)N1N=C(c2ccc(N)cc2)c2cc3c(cc2C[C@H]1C)OCO3 [TALAMPANEL]
ED50 [1]: 8.6 mg/kg
Activity [10]: 26%
Activity [11]: 47%
Activity [12]: 25%
Activity [13]: 52%

O=C(O)[C@@H]1C[C@H]2C[C@@H](CCc3nn[nH]n3)CC[C@H]2CN1 [TEZAMPANEL ANHYDROUS]
Activity [14]: 25%
Activity [15]: <= 58%
Activity [16]: 20%
ED50 [9]: 2.9 mg/kg
Ki [17]: > 100000 nM
IC50 [2]: 1300 nM
Ki [2]: 680 nM
Activity [18]: 15%
Activity [19]: 18%
inhibition [20]: < 20%
Ki [21]: > 100000 nM
Activity [22]: 31%
Kb [23]: 200 nM
IC50 [8]: 28100 nM
Activity [24]: 19%

C[C@H](NCc1cc([N+](=O)[O-])cc2nc(O)c(O)nc12)P(=O)(O)O
IC50 [2]: 170 nM
IC50 [25]: 32 nM

N#Cc1cc2c(cc1[N+](=O)[O-])=NC(=O)C(=O)N=2
IC50 [2]: 300 nM
IC50 [7]: 14000 nM
IC50 [8]: 1500 nM

Nc1ccncc1 [DALFAMPRIDINE]
ED50 [1]: 8.4 mg/kg

O=C(O)Cn1c(=O)c(=O)[nH]c2cc([N+](=O)[O-])c(-n3ccnc3)cc21 [ZONAMPANEL]
Activity [26]: 45%
Activity [27]: 55%
IC50 [28]: 300000 nM
IC50 [29]: 6600 nM
IC50 [30]: 3000 nM
Activity [31]: 35%
Ki [2]: 96 nM
IC50 [6]: > 100000 nM
IC50 [7]: > 100000 nM
IC50 [8]: 4600 nM

O=c1[nH]c2cc([N+](=O)[O-])c([N+](=O)[O-])cc2[nH]c1=O [DNQX]
IC50 [2]: 500 nM
IC50 [6]: 40000 nM
IC50 [7]: 9500 nM
IC50 [8]: 2000 nM

O=c1[nH]c2cc(C(F)(F)F)c(N3CCOCC3)cc2n(CP(=O)(O)O)c1=O [FANAPANEL]
Activity [32]: 19%
ED50 [33]: 13 mg/kg
IC50 [2]: 120 nM
IC50 [6]: 2800 nM
IC50 [7]: 5150 nM
IC50 [8]: 2500 nM
